According to ChEMBL document CHEMBL1153592, “1,8-Naphthyridine-3-carboxamide derivatives with anticancer and anti-inflammatory activity” (Eur J Med Chem, 2009):
pIC50: −log10 of the molar value. Activity calls are given as the source filed them. The rule behind the calls is not given here.

What was measured:
SW-620 [1] = assay: Cytotoxicity against human SW620 cells at 10 uM after 72 hrs by MTT assay; assay type: functional, cell-based
Summary of the method: (§1)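 Three-day MTT screen with 5000–10,000 cells/well and 72 h compound exposure at the top screening concentration. After 3 h of MTT uptake, lysis with 10% SDS–0.01 N HCl, then A540 read after 1 h. % cytotoxicity = (1 − X/R1)×100, where X is treated minus blank absorbance and R1 is untreated control absorbance.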

[2] = Antiinflammatory activity in C57BL/6 mouse DC assessed as inhibition of LPS-induced IL-6 production at 1 ug/ml after 24 hrs by ELISA; assay type: functional
Summary of the method: (§2)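 Dendritic cells grown from femoral bone marrow of 8–12-week-old C57BL/6 mice in RPMI-1640 with 10% FBS and 20 ng/ml rmGM-CSF at 37 °C, 5% CO2. Day-6 immature DCs were stimulated with 10 ng/ml LPS plus compound for 24 h. Supernatant cytokine/chemokine measured by ELISA (pg/ml); % change = (B−A)/A×100, versus LPS-stimulated DCs alone.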

[3] = Antiinflammatory activity in C57BL/6 mouse DC assessed as inhibition of LPS-induced IL1-beta production at 1 ug/ml after 24 hrs by ELISA; assay type: functional; summary of the method: as §2
ECV-304 [4] = assay: Cytotoxicity against human ECV304 cells at 10 uM after 72 hrs by MTT assay; assay type: functional, cell-based; summary of the method: as §1
[5] = Antiinflammatory activity in C57BL/6 mouse DC assessed as inhibition of LPS-induced IL1-beta production at 0.1 ug/ml after 24 hrs by ELISA; assay type: functional; summary of the method: as §2
[6] = Antiinflammatory activity in C57BL/6 mouse DC assessed as inhibition of LPS-induced IL-6 production at 0.1 ug/ml after 24 hrs by ELISA; assay type: functional; summary of the method: as §2
PA-1 [7] = assay: Cytotoxicity against human PA1 cells at 10 uM after 72 hrs by MTT assay; assay type: functional, cell-based; summary of the method: as §1
HBL-100 [8] = assay: Cytotoxicity against human HBL100 cells at 10 uM after 72 hrs by MTT assay; assay type: functional, cell-based; summary of the method: as §1
[9] = Cytotoxicity against mouse NIH/3T3 cells at 10 uM after 72 hrs by MTT assay; assay type: cell-based; details: nih3t3, 72 h; summary of the method: as §1
K562 [10] = assay: Cytotoxicity against human K562 cells at 10 uM after 72 hrs by MTT assay; assay type: functional, cell-based; summary of the method: as §1
MIA PaCa-2 [11] = assay: Cytotoxicity against human MIAPaCa2 cells at 10 uM after 72 hrs by MTT assay; assay type: functional, cell-based; summary of the method: as §1
KB [12] = assay: Cytotoxicity against human KB cells at 10 uM after 72 hrs by MTT assay; assay type: functional, cell-based; summary of the method: as §1
DU-145 [13] = assay: Cytotoxicity against human DU145 cells at 10 uM after 72 hrs by MTT assay; assay type: functional, cell-based; summary of the method: as §1
A549 [14] = assay: Cytotoxicity against human A549 cells at 10 uM after 72 hrs by MTT assay; assay type: functional, cell-based; summary of the method: as §1
[15] = Antiinflammatory activity in C57BL/6 mouse DC assessed as inhibition of LPS-induced TNFalpha production at 0.1 ug/ml after 24 hrs by ELISA; assay type: functional; summary of the method: as §2
[16] = Antiinflammatory activity in C57BL/6 mouse DC assessed as inhibition of LPS-induced IP-10 production at 0.1 ug/ml after 24 hrs by ELISA; assay type: functional; summary of the method: as §2
[17] = Antiinflammatory activity in C57BL/6 mouse DC assessed as inhibition of LPS-induced IP-10 production at 1 ug/ml after 24 hrs by ELISA; assay type: functional; summary of the method: as §2
[18] = Antiinflammatory activity in C57BL/6 mouse DC assessed as inhibition of LPS-induced TNFalpha production at 1 ug/ml after 24 hrs by ELISA; assay type: functional; summary of the method: as §2
[19] = Cytotoxicity against mouse NIH/3T3 cells after 72 hrs by MTT assay; assay type: cell-based, NIH3T3
HBL-100 [20] = assay: Cytotoxicity against human HBL100 cells after 72 hrs by MTT assay; assay type: functional, cell-based; details: HBL-100, 72 h
ECV-304 [21] = assay: Cytotoxicity against human ECV304 cells after 72 hrs by MTT assay; assay type: functional, cell-based; details: Homo sapiens, ECV-304, 72 h; read-out: IC50
K562 [22] = assay: Cytotoxicity against human K562 cells after 72 hrs by MTT assay; assay type: functional, cell-based; details: K562, 72 h
PA-1 [23] = assay: Cytotoxicity against human PA1 cells after 72 hrs by MTT assay; assay type: functional, cell-based; details: PA-1, 72 h
A549 [24] = assay: Cytotoxicity against human A549 cells after 72 hrs by MTT assay; assay type: functional, cell-based; details: A549, 72 h
SW-620 [25] = assay: Cytotoxicity against human SW620 cells after 72 hrs by MTT assay; assay type: functional, cell-based; details: SW-620, 72 h
KB [26] = assay: Cytotoxicity against human KB cells after 72 hrs by MTT assay; assay type: functional, cell-based
DU-145 [27] = assay: Cytotoxicity against human DU145 cells after 72 hrs by MTT assay; assay type: functional, cell-based; details: DU-145, 72 h
MIA PaCa-2 [28] = assay: Cytotoxicity against human MIAPaCa2 cells after 72 hrs by MTT assay; assay type: functional, cell-based; details: MIA PaCa-2, 72 h

Structure (SMILES)	Activity (SW-620 [1])	inhibition (INH) [2] [%]	inhibition (INH) [3] [%]	Activity (ECV-304 [4])	inhibition (INH) [5] [%]	inhibition (INH) [6] [%]	Activity (PA-1 [7])	Activity (HBL-100 [8])	Activity [9]	Activity (K562 [10])	Activity (MIA PaCa-2 [11])	Activity (KB [12])	Activity (DU-145 [13])	Activity (A549 [14])	inhibition (INH) [15] [%]	inhibition (INH) [16] [%]	inhibition (INH) [17] [%]	inhibition (INH) [18] [%]	pIC50 (HBL-100 [20])	pIC50 (ECV-304 [21])	also measured
C#CCn1cc(C(=O)NC(CC(=O)Nc2ccccn2)c2ccccc2)c(=O)c2cccnc21 (centres undefined)	inactive	74.9	50.1	inactive	34.1	74.4	inactive	inactive	Not Active	inactive	inactive	inactive	inactive	inactive	–	–	–	–	–	–	–
C#CCn1cc(C(=O)NC(CC(=O)NC2CCCC2)c2ccccc2)c(=O)c2cccnc21 (centres undefined)	inactive	–	52.1	inactive	62.4	–	inactive	inactive	Not Active	inactive	inactive	inactive	inactive	inactive	19.3	38.8	25	34.7	–	–	–
C#CCn1cc(C(=O)NC(CC(=O)Nc2ccccc2)c2ccccc2)c(=O)c2cccnc21 (centres undefined)	–	–	78.5	–	75.1	–	–	–	–	–	–	–	–	–	19.1	31.7	33.1	29.7	< 5.00	< 5.00	IC50 ([19]; nih3t3): Not Active; pIC50 (K562 [22]): < 5.00; pIC50 (PA-1 [23]): < 5.00; pIC50 (A549 [24]): < 5.00; pIC50 (SW-620 [25]): < 5.00; pIC50 (KB [26]): < 5.00; pIC50 (DU-145 [27]): 5.14; pIC50 (MIA PaCa-2 [28]): < 5.00
C#CCn1cc(C(=O)NC(CC(=O)Nc2ccccc2)c2ccccc2)c(=O)c2cc(F)c(Cl)nc21 (centres undefined)	–	96	106.8	–	84.8	60	–	–	–	–	–	–	–	–	80	17.3	102.4	99	5.03	< 5.00	pIC50 ([19]; Mus musculus, NIH3T3, 72 h, read-out: IC50): 5.01; pIC50 (K562 [22]): 5.18; pIC50 (PA-1 [23]): 5.68; pIC50 (A549 [24]): < 5.00; pIC50 (SW-620 [25]): 5.24; pIC50 (KB [26]): < 5.00; pIC50 (DU-145 [27]): 5.23; pIC50 (MIA PaCa-2 [28]): 5.16
